We go through two compounds from paper PMC4917231 (MedChemComm, 2016).

Data set [1] in a line: Tissue distribution study in mice after IP dosing. The format is in vivo. To be noted: 20 mg/kg IP. A digest of the protocol:
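Non-tumour-bearing mice received a single IP dose of test compound at 20 mg kg⁻¹, given as a 1 mg ml⁻¹ formulation in 10:10:80 DMSO:Tween80:water. Compound residence in tissues was followed after dosing.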

The subject of data set [2] is Raji Burkitt B-cell lymphoma. In words: 96h MTT assay using Raji Burkitt B-cell lymphoma. The conditions noted are these: Homo sapiens, Raji cells. The format is cell-based. For orientation: Formazan colour is commonly taken as a measure of viable cells.

pEC50: −log10 of the molar value.

On to `CC(C)Cc1nn(C)c(=O)c2c(SCCCO)n(Cc3ccc(C#CCCCOc4ccc(C[C@H](N)C(=O)O)cc4)c4ccccc34)cc12` [Compound 10], for which the “detectability in tissues seven days after IP administration” value in data set [1] is “detectable in all tissues”.
On to `CC(C)Cc1nn(C)c(=O)c2c(SCCCO)n(Cc3ccc(NCCCCCNC(=O)[C@@H](N)CCC(N)=O)nc3)cc12` [Compound 12], for which the pEC50 in data set [2] is ~7.00.

For orientation: pEC50 means −log10 of the EC50, conventionally taken in molar units. The low end stands for a large EC50, the high end for a small EC50.
